Data reported in ChEMBL document CHEMBL4396895, “Identification and Optimization of Novel Cathepsin C Inhibitors Derived from EGFR Inhibitors” (J Med Chem, 2019).
The source made the active and inactive calls. The calls are words filed in the database; no cut-off is given here.

How the values were obtained:
Dipeptidyl peptidase 1 [1] = target: T1, Dipeptidyl peptidase 1 (Homo sapiens, UniProt P53634); assay: Inhibition of CatL-activated recombinant human C-terminal His10-tagged cathepsin C (25 to 463 residues) expressed in mouse myeloma cells using Gly-Phe-AFC as substrate preincubated for 3 hrs followed by substrate addition and measured after 60 mins; assay type: cell-free
Method in brief: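 Activated rhCatC was diluted to 4.4 nM in 25 mM MES, 50 mM NaCl, 5 mM DTT, 0.01% Triton X-100, pH 6.0. It was preincubated with compound (added in 10% DMSO) for 3 h at RT. Gly-Phe-AFC was then added to 100 μM final and read as fluorescence after 60 min. IC50 came from a sigmoidal nonlinear fit; values are means of at least two experiments.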

Dipeptidyl peptidase 1 [2] = target: T1, Dipeptidyl peptidase 1; assay: Inhibition of cathepsin C (unknown origin)
Method in brief: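 Enzyme preincubated with compound 3 h at RT. Gly-Phe-AFC added (100 μM final) and product fluorescence read after 60 min. IC50 from sigmoidal nonlinear regression, mean of at least two experiments.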

Dipeptidyl peptidase 1 [3] = target: T1, Dipeptidyl peptidase 1; assay: Inhibition of cathepsin C in human U937 cells using H-Gly-Phe-AFC as substrate preincubated for 4 hrs followed by substrate addition and measured after 60 mins; assay type: cell-based
Method in brief: (§1)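 THP1 or U937 cells, grown in RPMI 1640 with 10% FBS, were seeded at 1.0 × 10^6/mL. They were preincubated with threefold serial dilutions of compound for 4 h at 37 °C. H-Gly-Phe-AFC was then added from a 100 μM solution and fluorescence was read after 60 min at 37 °C. Values are means of at least two experiments.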

[4] = Intrinsic clearance in rat liver microsomes assessed per mg protein measured after 60 mins in presence of NADPH by LC-MS/MS analysis; assay type: ADME, Microsome; details: read-out: CLH
Dipeptidyl peptidase 1 [5] = target: T1, Dipeptidyl peptidase 1; assay: Inhibition of cathepsin C in human THP1 cells using H-Gly-Phe-AFC as substrate preincubated for 4 hrs followed by substrate addition and measured after 60 mins; assay type: cell-based; method in brief: as §1
[6] = Intrinsic clearance in human liver microsomes assessed per mg protein measured after 60 mins in presence of NADPH by LC-MS/MS analysis; assay type: ADME, Microsome; details: read-out: CLH
[7] = target: Epidermal growth factor receptor (Homo sapiens, UniProt P00533); assay: Inhibition of EGFR (unknown origin) up to 10 uM using biotin-labelled peptide as substrate preincubated for 2 hrs followed by substrate addition and measured after 30 mins by HTRF FRET assay
Method in brief: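 EGFR WT was used at 0.1 nM final in 50 mM HEPES pH 7.0, 0.02% NaN3, 0.01% BSA, 0.1 mM orthovanadate, 10 mM MgCl2, 2.5 mM DTT, 6.25 nM SEB. It was preincubated with compound for 2 h. Biotin-peptide (1.4 μM) and ATP (20 μM) were then added for 30 min at RT. Read-out was HTRF/TR-FRET (Ex 320, Em 615/665 nm) with a sigmoidal curve fit.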

[8] = Intrinsic clearance in mouse liver microsomes assessed per mg protein measured after 60 mins in presence of NADPH by LC-MS/MS analysis; assay type: ADME, Microsome; details: read-out: CLH
Cytochrome P450 2C19 = Cytochrome P450 2C19 (Homo sapiens, UniProt P33261); assay: Inhibition of CYP2C19 (unknown origin); assay type: ADME
Method in brief: (§2)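 Tested against recombinant human cytochrome P450 isoforms 1A2, 2D6, 3A4, 2C9 and 2C19.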

Cathepsin S = Cathepsin S (Homo sapiens, UniProt P25774); assay: Inhibition of recombinant human C-terminal polyhistidine-tagged cathepsin S (Met1 to Ile331 residues) expressed in HEK293 cells using MCA-Arg-Pro-Lys-Pro-Val-Glu-NVAL-Trp-Arg-Lys(DNP)-NH2 as substrate preincubated for 30 mins followed by substrate addition and measured after 30 mins
Method in brief: (§3)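 Recombinant human cathepsin was preincubated with compound for 30 min at RT, then reacted with substrate for 30 min. CatB and CatL were read with Z-Leu-Arg-AMC (Ex 380/Em 460 nm). CatS was read with MCA-Arg-Pro-Lys-Pro-Val-Glu-Nva-Trp-Arg-Lys(DNP)-NH2 (Ex 320/Em 405 nm). E-64 served as inhibitor control.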

Cytochrome P450 1A2 = target: T2, Cytochrome P450 1A2 (Homo sapiens, UniProt P05177); assay: Inhibition of CYP1A2 (unknown origin); assay type: ADME; method in brief: as §2
T2 sequence (P05177 whole entry): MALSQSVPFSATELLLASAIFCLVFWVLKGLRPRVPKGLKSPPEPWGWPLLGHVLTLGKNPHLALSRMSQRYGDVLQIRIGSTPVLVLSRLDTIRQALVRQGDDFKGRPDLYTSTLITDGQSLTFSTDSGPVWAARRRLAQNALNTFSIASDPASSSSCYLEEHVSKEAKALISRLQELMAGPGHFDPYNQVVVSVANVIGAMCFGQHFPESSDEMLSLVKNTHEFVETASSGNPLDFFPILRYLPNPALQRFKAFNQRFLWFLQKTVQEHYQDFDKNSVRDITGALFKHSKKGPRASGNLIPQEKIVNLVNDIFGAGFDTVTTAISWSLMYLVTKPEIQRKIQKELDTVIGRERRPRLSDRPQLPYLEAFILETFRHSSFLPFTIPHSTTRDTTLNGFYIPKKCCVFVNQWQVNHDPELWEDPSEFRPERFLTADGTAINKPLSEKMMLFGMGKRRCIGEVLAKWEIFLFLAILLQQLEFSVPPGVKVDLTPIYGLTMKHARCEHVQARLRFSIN

Cytochrome P450 2D6 = Cytochrome P450 2D6 (Homo sapiens, UniProt P10635); assay: Inhibition of CYP2D6 (unknown origin); assay type: ADME; method in brief: as §2
Cytochrome P450 3A4 = Cytochrome P450 3A4 (Homo sapiens, UniProt P08684); assay: Inhibition of CYP3A4 (unknown origin); assay type: ADME; method in brief: as §2
Cytochrome P450 2C9 = Cytochrome P450 2C9 (Homo sapiens, UniProt P11712); assay: Inhibition of CYP2C9 (unknown origin); assay type: ADME; method in brief: as §2
Procathepsin L = Procathepsin L (Homo sapiens, UniProt P07711); assay: Inhibition of recombinant human C-terminal His6-tagged cathepsin L (Glu113 to Val333 and Ala114 to Val333 residues) expressed in mouse myeloma cells using Z-Leu-Arg-AMC as substrate preincubated for 30 mins followed by substrate addition and measured after 30 mins; method in brief: as §3
Cathepsin B = Cathepsin B (Homo sapiens, UniProt P07858); assay: Inhibition of recombinant human C-terminal polyhistidine-tagged cathepsin B (Arg18 to Ile339 residues) expressed in HEK293 cells using Z-Leu-Arg-AMC as substrate preincubated for 30 mins followed by substrate addition and measured after 30 mins; method in brief: as §3

In the case of `C=CC(=O)Nc1cccc(Oc2nc(Nc3ccc(N4CCOCC4)cc3)ccc2Cl)c1`, the IC50 (Dipeptidyl peptidase 1 [1]) is reported as over 10 µM.

In the case of `C=CC(=O)Nc1cc2c(Nc3ccc(F)c(Cl)c3)ncnc2cc1OCCCN1CCOCC1` [CANERTINIB], the IC50 (Dipeptidyl peptidase 1 [2]) is reported as 2.7 µM.

In the case of `C#Cc1ccc(Nc2ccc(N3CCN(C)CC3)cc2OC)nc1Oc1cccc(NC(=O)C=C)c1`, the IC50 (Dipeptidyl peptidase 1 [1]) is reported as 0.392 µM.

`C=CC(=O)Nc1cccc(Oc2nc(Nc3ccc(N4CCN(C)CC4)cc3OC)ccc2C#N)c1` showed an IC50 (Dipeptidyl peptidase 1 [1]) of 0.835 µM.

In the case of `C=CC(=O)Nc1cc(Nc2nccc(-c3cn(C)c4ccccc34)n2)c(OC)cc1N(C)CCN(C)C` [OSIMERTINIB], the IC50 (Dipeptidyl peptidase 1 [2]) is reported as 32.9 µM.

For `C=CC(=O)Nc1cccc(Oc2nc(Nc3ccc(N4CCN(C)CC4)cc3OC)ccc2N2CCCCC2)c1`, the IC50 (Dipeptidyl peptidase 1 [1]) was 0.221 µM.

Molecule `C=CC(=O)Nc1cccc(Oc2nc(Nc3ccc(N4CCNCC4)cc3)ccc2Cl)c1` has an IC50 (Dipeptidyl peptidase 1 [1]) of 0.499 µM.

Work on `C=CC(=O)Nc1cc(Oc2nc(Nc3ccc(N4CCN(C)CC4)cc3)ccc2N2CCCCC2)ccc1C` yielded an IC50 (Dipeptidyl peptidase 1 [3]) of 0.0058 µM, an IC50 (Dipeptidyl peptidase 1 [1]) of 0.0176 µM and a microsomal CLint [4] of 15 µL/min/mg. The IC50 (Dipeptidyl peptidase 1 [5]) was 0.0027 µM, the microsomal CLint [6] was 2.9 µL/min/mg and the inhibition [7] was “inactive”.

Work on `C=CC(=O)Nc1ccc(C)c(Oc2nc(Nc3ccc(N4CCN(C)CC4)cc3OC)ccc2N2CCCC2)c1` yielded an IC50 (Dipeptidyl peptidase 1 [1]) of 0.505 µM.

`C=CC(=O)Nc1cc(Oc2nc(Nc3ccc(N4CCC(N(C)C)CC4)cc3OC)ccc2N2CCCCC2)ccc1C` showed an IC50 (Dipeptidyl peptidase 1 [3]) of 0.0022 µM, an IC50 (Dipeptidyl peptidase 1 [1]) of 0.0156 µM and a microsomal CLint [4] of 4.1 µL/min/mg. It also gave a microsomal CLint [8] of 4 µL/min/mg, an IC50 (Dipeptidyl peptidase 1 [5]) of 0.001 µM and a microsomal CLint [6] of 2.5 µL/min/mg.

`C=CC(=O)Nc1cc(Oc2nc(Nc3ccc(N4CCN(C)CC4)cc3OC)ccc2N2CCCC2)ccc1OC` showed an IC50 (Dipeptidyl peptidase 1 [3]) of 0.07 µM, an IC50 (Dipeptidyl peptidase 1 [1]) of 0.14 µM and an IC50 (Dipeptidyl peptidase 1 [5]) of 0.0213 µM.

Work on `C=CC(=O)Nc1cc(Oc2nc(Nc3ccc(N4CCN(C)CC4)cc3OC)ccc2N2CCOCC2)ccc1C` yielded an IC50 (Cytochrome P450 2C19) of over 10 µM, an IC50 (Cathepsin S) of over 10 µM and an IC50 (Dipeptidyl peptidase 1 [3]) of 0.0059 µM. For the same molecule, the IC50 (Cytochrome P450 1A2) was over 10 µM, the IC50 (Dipeptidyl peptidase 1 [1]) was 0.059 to 0.0593 µM and the IC50 (Cytochrome P450 2D6) was over 10 µM. For the same molecule, the microsomal CLint [4] was 10 µL/min/mg, the microsomal CLint [8] was 4 µL/min/mg and the IC50 (Dipeptidyl peptidase 1 [5]) was 0.0039 µM. The IC50 (Cytochrome P450 3A4) was over 10 µM, the IC50 (Cytochrome P450 2C9) was over 10 µM and the IC50 (Procathepsin L) was over 10 µM. The IC50 (Cathepsin B) was 3 to 10 µM, the microsomal CLint [6] was 1.9 µL/min/mg and the inhibition [7] was “inactive”.

For `C=CC(=O)Nc1cccc(Oc2nc(Nc3ccc(N4CCN(C)CC4)cc3)ccc2Cl)c1`, the IC50 (Dipeptidyl peptidase 1 [1]) was 0.483 µM.

With `CN(C)C/C=C/C(=O)Nc1cc2c(Nc3ccc(F)c(Cl)c3)ncnc2cc1O[C@H]1CCOC1` [AFATINIB] the IC50 (Dipeptidyl peptidase 1 [2]) was over 10 µM.

Work on `C=CC(=O)Nc1cc(Oc2nc(Nc3ccc(N4CCN(C)CC4)nc3OC)ccc2N2CCCCC2)ccc1C` yielded an IC50 (Dipeptidyl peptidase 1 [3]) of 0.01 µM, an IC50 (Dipeptidyl peptidase 1 [1]) of 0.0286 µM and a microsomal CLint [4] of 13 µL/min/mg. The microsomal CLint [8] was 22 µL/min/mg, the IC50 (Dipeptidyl peptidase 1 [5]) was 0.0065 µM and the microsomal CLint [6] was 6 µL/min/mg.

With `C=CC(=O)Nc1cccc(Oc2nc(Nc3ccc(N4CCN(C)CC4)cc3OC)ncc2Cl)c1` the IC50 (Dipeptidyl peptidase 1 [1]) was 2.1 µM and the IC50 (Dipeptidyl peptidase 1 [2]) was 2.1 µM.

In the case of `C=CC(=O)Nc1cccc(Oc2nc(Nc3ccc(N4CCN(CC5CC5)CC4)cc3)ccc2Cl)c1`, the IC50 (Dipeptidyl peptidase 1 [1]) is reported as 0.783 µM.
